The source made the active and inactive calls. The calls are words filed in the database; no cut-off is given here.
Columns and labels:
MCF7 [1] = assay: Cytotoxicity against human MCF7 cells after 24 hrs by MTT assay; assay type: functional, cell-based; conditions: MCF7, 24 h
Method in brief: (§1)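 Cells in DMEM, 10% FBS, 37 °C, 5% CO2, plated and incubated 24 h; compounds diluted in phenol-red-free DMEM with 0.5% FBS, vehicle control; after exposure, MTT (5 mg/mL stock) added 3 h, formazan dissolved in DMSO, absorbance 570 nm; IC50 derived; podophyllotoxin and tamoxifen positive controls.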

MDA-MB-231 [2] = assay: Cytotoxicity against human MDA-MB-231 cells after 24 hrs by MTT assay; assay type: functional, cell-based; conditions: MDA-MB-231, 24 h; method in brief: as §1
Homo sapiens = species: Homo sapiens; assay: Induction of microtubule stabilization (unknown origin) at 4 to 20 uM
HEK293 = assay: Cytotoxicity against human HEK293 cells after 24 hrs by MTT assay; assay type: cell-based; conditions: HEK293, 24 h; method in brief: as §1
MDA-MB-231 [3] = assay: Cytotoxicity against human MDA-MB-231 cells after 48 hrs by MTT assay; assay type: functional, cell-based; conditions: MDA-MB-231, 48 h; method in brief: as §1
MDA-MB-231 [4] = assay: Cytotoxicity against human MDA-MB-231 cells after 72 hrs by MTT assay; assay type: functional, cell-based; conditions: MDA-MB-231, 72 h; method in brief: as §1
MDA-MB-231 [5] = assay: Cytotoxicity against human MDA-MB-231 cells after 48 to 72 hrs by MTT assay; assay type: functional, cell-based; method in brief: as §1
MCF7 [6] = assay: Cytotoxicity against human MCF7 cells after 48 hrs by MTT assay; assay type: functional, cell-based; conditions: MCF7, 48 h; method in brief: as §1
MCF7 [7] = assay: Cytotoxicity against human MCF7 cells after 48 to 72 hrs by MTT assay; assay type: functional, cell-based; method in brief: as §1
Tubulin (Homo sapiens) [8] = target: T1, Tubulin (Homo sapiens) (UniProt P68371+Q9H4B7+P0DPH7+P68366+Q13509+Q71U36+P04350+Q3ZCM7+P07437+P68363+Q9BQE3+Q6PEY2+Q13885+Q9BVA1+Q9BUF5); assay: Induction of tubulin polymerization (unknown origin) at 10 to 40 uM measured every min for 1 hr; assay type: protein-complex assay
Method in brief: (§2)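 Tubulin 3 mg/mL in 80 mM PIPES pH 6.9, 2 mM MgCl2, 0.5 mM EGTA, 1 mM GTP, 15% glycerol at 37 °C with test compounds at varied concentrations; turbidity at 340 nm read every min for 1 h; podophyllotoxin inhibitor and paclitaxel stabiliser references, DMSO negative control.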

Tubulin (Homo sapiens) [9] = target: T1, Tubulin (Homo sapiens); assay: Induction of tubulin polymerization (unknown origin) at 10 to 40 uM measured every min for 1 hr in presence of PDT; assay type: protein-complex assay; method in brief: as §2
MCF7 [10] = assay: Cytotoxicity against human MCF7 cells after 72 hrs by MTT assay; assay type: functional, cell-based; conditions: MCF7, 72 h; method in brief: as §1
MCF7 [11] = assay: Induction of microtubule polymerization in human MCF7 cells assessed as actin-tubulin cytoskeleton stabilization at 10 uM by confocal microscopy; assay type: cell-based
Method in brief: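 MCF-7 cells treated, immunostained for actin and tubulin, and examined by confocal microscopy; paclitaxel-treated cells as positive control.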

| Compound | IC50 (MCF7 [1]) [µM] | IC50 (MDA-MB-231 [2]) [µM] | further results |
| --- | --- | --- | --- |
| CCOC(=O)/C=C/c1cc(OC)c(OC)c(/C(=C/c2ccc(OC)c(OC)c2)C(=O)OCC)c1 | > 100 | > 100 |  |
| COc1ccc(/C=C(\COC(C)=O)c2cc(/C=C/COC(C)=O)cc(OC)c2OC)cc1OC | > 100 | > 100 |  |
| COc1ccc(/C=C(\C(=O)O)c2cc(/C=C/C(=O)O)cc(OC)c2OC)cc1OC |  | 85 |  |
| CCOC(=O)C(=C\c1cc(OC)c(O)c(OC)c1)/C(=C/c1cc(OC)c(O)c(OC)c1)C(=O)OCC | > 100 | 82 |  |
| CCOC(=O)/C=C/c1ccc(OC)c(/C(=C/c2ccc(OC)cc2)C(=O)OCC)c1 | > 100 | > 100 |  |
| CCOC(=O)/C=C/c1ccc(O)c(/C(=C/c2ccc(OC(C)=O)cc2)C(=O)OCC)c1 | 66 | 16 | Activity (Homo sapiens): Active; IC50 (HEK293): 20 µM; IC50 (MDA-MB-231 [3]): 3.22 µM; IC50 (MDA-MB-231 [4]): 0.21 µM; Activity (MDA-MB-231 [5]): Active; IC50 (MCF7 [6]): 9.65 µM; Activity (MCF7 [7]): Active; Activity (Tubulin (Homo sapiens) [8]): Active; Activity (Tubulin (Homo sapiens) [9]): inactive; IC50 (MCF7 [10]): 0.82 µM |
| CCOC(=O)/C=C/c1cc(OC)c(O)c(/C(=C/c2ccc(OC(C)=O)c(OC)c2)C(=O)OCC)c1 | > 100 | > 100 |  |
| CC(=O)O[C@H]1C(=O)[C@@]2(C)[C@H]([C@H](OC(=O)c3ccccc3)[C@]3(O)C[C@H](OC(=O)[C@H](O)[C@@H](NC(=O)c4ccccc4)c4ccccc4)C(C)=C1C3(C)C)[C@]1(OC(C)=O)CO[C@@H]1C[C@@H]2O |  |  | Activity (MCF7 [11]): Active; Activity (Tubulin (Homo sapiens) [8]): Active; Activity (Tubulin (Homo sapiens) [9]): inactive |
| CCOC(=O)C(=C\c1cc(OC)c(OC(C)=O)c(OC)c1)/C(=C/c1cc(OC)c(OC(C)=O)c(OC)c1)C(=O)OCC | > 100 | > 100 |  |
| COc1cc([C@@H]2c3cc4c(cc3[C@H](O)[C@H]3COC(=O)[C@H]23)OCO4)cc(OC)c1OC [PODOFILOX] | 65 | 35.7 | IC50 (HEK293): 50 µM |
| COc1cc(/C=C(\C(N)=O)c2cc(/C=C/C(N)=O)cc(OC)c2O)ccc1O | 100 | 80 |  |
| COc1ccc(/C=C(\CO)c2cc(/C=C/CO)cc(OC)c2OC)cc1OC | > 100 | > 100 |  |
| COc1ccc(/C=C(\C(N)=O)c2cc(/C=C/C(N)=O)cc(OC)c2OC)cc1OC | 100 | 32 |  |
| CCOC(=O)/C=C/c1cc(OC)c(O)c(OC)c1/C(=C/c1cc(OC)c(O)c(OC)c1)C(=O)OCC | 74 | 92 |  |
| CC/C(=C(\c1ccccc1)c1ccc(OCCN(C)C)cc1)c1ccccc1 [TAMOXIFEN] |  |  | IC50 (HEK293): 26 µM |
| CCOC(=O)/C=C/c1cc(OC)c(O)c(/C(=C/c2ccc(O)c(OC)c2)C(=O)OCC)c1 | > 100 | > 100 |  |
| CCOC(=O)C(=C\c1cc(OC)c(OC)c(OC)c1)/C(=C/c1cc(OC)c(OC)c(OC)c1)C(=O)OCC | 100 | > 100 |  |

Source: ChEMBL document CHEMBL3112586, “Synthesis of neolignans as microtubule stabilisers” (Bioorg Med Chem, 2014)
